{
  "source": "ChEMBL document CHEMBL1144851",
  "about": "“Opioids and efflux transporters. Part 2: P-glycoprotein substrate activity of 3- and 6-substituted morphine analogs” (J Med Chem, 2008)",
  "key": {"[1]": {"assay": "Selectivity for recombinant mu opioid receptor over recombinant delta opioid receptor; call rule not given here", "how_it_was_run": "(§1)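 Ratios of Ki values from [3H]diprenorphine displacement in membranes of C6 rat glioma cells expressing µ or δ receptors and CHO cells expressing κ receptor; three experiments in duplicate.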"}, "[2]": {"biological_target": "Delta-type opioid receptor (Homo sapiens, UniProt P41143)", "sequence (P41143 whole entry)": "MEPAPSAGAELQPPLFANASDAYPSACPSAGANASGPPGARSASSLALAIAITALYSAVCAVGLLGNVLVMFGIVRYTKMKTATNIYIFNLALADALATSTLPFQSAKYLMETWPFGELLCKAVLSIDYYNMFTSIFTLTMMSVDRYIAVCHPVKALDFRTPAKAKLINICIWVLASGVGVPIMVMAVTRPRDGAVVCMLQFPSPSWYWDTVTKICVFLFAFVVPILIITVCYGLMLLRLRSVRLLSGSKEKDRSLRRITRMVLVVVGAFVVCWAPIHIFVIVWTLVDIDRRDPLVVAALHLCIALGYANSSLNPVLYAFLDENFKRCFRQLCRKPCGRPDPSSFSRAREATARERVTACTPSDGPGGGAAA", "assay": "Displacement of [3H]diprenorphine from recombinant delta opioid receptor expressed in C6 cells", "type": "cell-based", "how_it_was_run": "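Competitive binding against [3H]diprenorphine in membranes of C6 rat glioma cells expressing recombinant δ opioid receptor; Ki from three experiments run in duplicate, mean ± SEM.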"}, "[3]": {"assay": "Selectivity for recombinant mu opioid receptor over recombinant kappa opioid receptor", "how_it_was_run": "as §1"}, "Mu-type opioid receptor": {"biological_target": "Mu-type opioid receptor (Homo sapiens, UniProt P35372)", "sequence (P35372 whole entry)": "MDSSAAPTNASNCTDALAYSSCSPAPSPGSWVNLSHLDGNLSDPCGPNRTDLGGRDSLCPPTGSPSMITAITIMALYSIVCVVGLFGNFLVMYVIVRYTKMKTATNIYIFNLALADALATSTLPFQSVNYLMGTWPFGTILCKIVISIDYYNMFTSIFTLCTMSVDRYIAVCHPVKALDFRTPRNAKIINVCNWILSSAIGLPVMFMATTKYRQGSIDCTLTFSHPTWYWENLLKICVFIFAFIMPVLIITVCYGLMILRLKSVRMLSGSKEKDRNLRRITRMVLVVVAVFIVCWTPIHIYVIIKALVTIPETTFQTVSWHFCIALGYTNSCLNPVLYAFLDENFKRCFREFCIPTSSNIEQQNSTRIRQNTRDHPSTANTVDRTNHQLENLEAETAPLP", "assay": "Displacement of [3H]diprenorphine from recombinant mu opioid receptor expressed in C6 cells", "type": "cell-based"}, "[4]": {"biological_target": "Kappa-type opioid receptor (Homo sapiens, UniProt P41145)", "sequence (P41145 whole entry)": "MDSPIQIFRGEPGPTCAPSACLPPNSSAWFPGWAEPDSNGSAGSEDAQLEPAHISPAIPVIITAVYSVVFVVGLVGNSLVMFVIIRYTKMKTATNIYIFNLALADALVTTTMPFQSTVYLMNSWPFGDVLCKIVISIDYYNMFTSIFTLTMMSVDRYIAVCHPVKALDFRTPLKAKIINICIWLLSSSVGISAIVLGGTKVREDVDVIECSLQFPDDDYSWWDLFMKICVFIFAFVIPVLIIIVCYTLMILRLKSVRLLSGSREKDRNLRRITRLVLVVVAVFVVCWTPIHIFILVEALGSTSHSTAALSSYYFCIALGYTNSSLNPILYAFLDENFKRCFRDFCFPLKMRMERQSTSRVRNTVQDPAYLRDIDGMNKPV", "assay": "Displacement of [3H]diprenorphine from recombinant kappa opioid receptor expressed in CHO cells", "type": "cell-based"}, "[5]": {"biological_target": "ATP-dependent translocase ABCB1 (Homo sapiens, UniProt P08183)", "sequence (P08183 whole entry)": "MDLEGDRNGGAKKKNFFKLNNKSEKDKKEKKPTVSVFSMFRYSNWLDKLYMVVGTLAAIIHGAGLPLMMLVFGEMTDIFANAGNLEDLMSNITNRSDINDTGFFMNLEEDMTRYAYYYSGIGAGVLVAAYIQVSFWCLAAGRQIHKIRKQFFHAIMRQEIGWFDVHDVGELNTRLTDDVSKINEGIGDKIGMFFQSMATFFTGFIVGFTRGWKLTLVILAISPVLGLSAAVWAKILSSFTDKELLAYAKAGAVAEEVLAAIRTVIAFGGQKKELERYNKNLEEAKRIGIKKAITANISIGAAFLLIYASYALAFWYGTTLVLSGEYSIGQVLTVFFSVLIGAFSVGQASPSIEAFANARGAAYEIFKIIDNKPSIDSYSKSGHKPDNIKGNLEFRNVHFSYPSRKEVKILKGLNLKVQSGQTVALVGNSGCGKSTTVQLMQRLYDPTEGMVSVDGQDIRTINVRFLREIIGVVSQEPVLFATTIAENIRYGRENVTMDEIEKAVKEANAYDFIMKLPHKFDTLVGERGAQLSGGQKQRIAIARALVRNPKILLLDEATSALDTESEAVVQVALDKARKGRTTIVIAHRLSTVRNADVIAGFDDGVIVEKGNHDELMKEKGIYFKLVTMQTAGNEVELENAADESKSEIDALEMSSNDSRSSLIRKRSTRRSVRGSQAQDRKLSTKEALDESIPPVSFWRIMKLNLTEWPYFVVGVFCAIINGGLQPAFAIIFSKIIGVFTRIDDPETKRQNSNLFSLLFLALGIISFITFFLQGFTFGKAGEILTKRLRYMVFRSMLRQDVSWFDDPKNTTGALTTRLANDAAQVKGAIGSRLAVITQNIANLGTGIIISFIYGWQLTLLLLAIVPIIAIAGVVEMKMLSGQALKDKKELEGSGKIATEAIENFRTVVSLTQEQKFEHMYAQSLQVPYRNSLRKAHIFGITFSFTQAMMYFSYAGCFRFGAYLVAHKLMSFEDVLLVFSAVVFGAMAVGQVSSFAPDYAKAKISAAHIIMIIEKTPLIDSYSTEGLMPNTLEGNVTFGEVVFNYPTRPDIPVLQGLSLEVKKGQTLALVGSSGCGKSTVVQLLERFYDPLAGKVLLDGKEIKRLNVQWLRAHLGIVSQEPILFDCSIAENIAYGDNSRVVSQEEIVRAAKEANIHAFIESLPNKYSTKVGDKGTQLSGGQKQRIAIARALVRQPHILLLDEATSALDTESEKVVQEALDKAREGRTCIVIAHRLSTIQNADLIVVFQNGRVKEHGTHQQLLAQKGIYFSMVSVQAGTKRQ", "assay": "Effect on human recombinant Pgp-mediated ATP consumption assessed as inhibition of ATPase activity at 200 uM by Pgp-Glo assay", "how_it_was_run": "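Recombinant human P-gp incubated with 200 µM compound in P-gp-Glo buffer, four wells each; started with MgATP (10 mM), quenched after 40 min with firefly luciferase ATP detection reagent, luminescence read 60 min later. Untreated, vanadate (100 µM) and verapamil (200 µM) controls; mean ± SEM, t-test.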"}, "Mus musculus [6]": {"test_system": "Mus musculus", "assay": "Antinociceptive activity in sc dosed mouse by p-phenylquinone writhing assay", "type": "functional", "how_it_was_run": "(§2)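 Mice, test compound given subcutaneously; antinociception measured in tail-flick, p-phenylquinone writhing and hot plate assays following CPDD Drug Evaluation Committee protocols. ED50 (mg/kg) with 95% confidence limits.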"}, "Mus musculus [7]": {"test_system": "Mus musculus", "assay": "Antinociceptive activity in sc dosed mouse by hot plate assay", "type": "functional", "how_it_was_run": "as §2"}, "Mus musculus [8]": {"test_system": "Mus musculus", "assay": "Antinociceptive activity in sc dosed mouse by tail flick assay", "type": "functional", "how_it_was_run": "as §2"}},
  "data": [
    {"smiles": "CO[C@H]1CC[C@H]2[C@H]3Cc4cccc5c4[C@@]2(CCN3C)[C@H]1O5", "values": [
      {"measurement": "Ratio Ki", "setting": "[1]", "value": 17},
      {"measurement": "Ki", "setting": "[2]", "value": 8830, "unit": "nM"},
      {"measurement": "Ratio Ki", "setting": "[3]", "value": 22},
      {"measurement": "Ki", "setting": "Mu-type opioid receptor", "value": 524, "unit": "nM"},
      {"measurement": "Ki", "setting": "[4]", "value": 11600, "unit": "nM"}
    ]},
    {"smiles": "CN1CC[C@]23c4c5cccc4O[C@H]2CCC[C@H]3[C@H]1C5", "values": [
      {"measurement": "Ratio Ki", "setting": "[1]", "value": 11},
      {"measurement": "Ki", "setting": "[2]", "value": 241, "unit": "nM"},
      {"measurement": "Ratio Ki", "setting": "[3]", "value": 26},
      {"measurement": "Ki", "setting": "Mu-type opioid receptor", "value": 22.9, "unit": "nM"},
      {"measurement": "Ki", "setting": "[4]", "value": 589, "unit": "nM"}
    ]},
    {"smiles": "CO[C@H]1C=C[C@H]2[C@H]3Cc4ccc(O)c5c4[C@@]2(CCN3C)[C@H]1O5", "note": "[HETEROCODEINE]", "values": [
      {"measurement": "Ki", "setting": "[2]", "value": 65.8, "unit": "nM"},
      {"measurement": "Ki", "setting": "[4]", "value": 22.8, "unit": "nM"}
    ]},
    {"smiles": "COc1ccc2c3c1O[C@H]1[C@@H](OC)C=C[C@H]4[C@@H](C2)N(C)CC[C@@]341", "values": [
      {"measurement": "Ratio Ki", "setting": "[1]", "value": 2},
      {"measurement": "Ki", "setting": "[2]", "value": 4410, "unit": "nM"},
      {"measurement": "Ratio Ki", "setting": "[3]", "value": 3},
      {"measurement": "Ki", "setting": "Mu-type opioid receptor", "value": 1910, "unit": "nM"},
      {"measurement": "Ki", "setting": "[4]", "value": 5430, "unit": "nM"}
    ]},
    {"smiles": "CN1CC[C@]23c4c5ccc(O)c4O[C@H]2CC=C[C@H]3[C@H]1C5", "values": [
      {"measurement": "Activity", "setting": "[5]", "value": "Active"},
      {"measurement": "Ratio Ki", "setting": "[1]", "value": 4},
      {"measurement": "Ki", "setting": "[2]", "value": 11.8, "unit": "nM"},
      {"measurement": "Ratio Ki", "setting": "[3]", "value": 16},
      {"measurement": "ED50", "setting": "Mus musculus [6]", "value": 0.03, "unit": "mg/kg"},
      {"measurement": "Ki", "setting": "Mu-type opioid receptor", "value": 2.1, "unit": "nM"},
      {"measurement": "ED50", "setting": "Mus musculus [7]", "value": 0.33, "unit": "mg/kg"},
      {"measurement": "Ki", "setting": "[4]", "value": 45.5, "unit": "nM"},
      {"measurement": "ED50", "setting": "Mus musculus [8]", "value": 0.2, "unit": "mg/kg"}
    ]},
    {"smiles": "CN1CC[C@]23c4c5cccc4O[C@H]2[C@@H](O)CC[C@H]3[C@H]1C5", "values": [
      {"measurement": "Activity", "setting": "[5]", "value": "Active"},
      {"measurement": "Ratio Ki", "setting": "[1]", "value": 43},
      {"measurement": "Ki", "setting": "[2]", "value": 5250, "unit": "nM"},
      {"measurement": "Ratio Ki", "setting": "[3]", "value": 40},
      {"measurement": "Ki", "setting": "Mu-type opioid receptor", "value": 122, "unit": "nM"},
      {"measurement": "Ki", "setting": "[4]", "value": 4910, "unit": "nM"}
    ]},
    {"smiles": "COc1ccc2c3c1O[C@H]1CC=C[C@H]4[C@@H](C2)N(C)CC[C@]314", "values": [
      {"measurement": "Activity", "setting": "[5]", "value": "Active"},
      {"measurement": "Ratio Ki", "setting": "[1]", "value": 15},
      {"measurement": "Ki", "setting": "[2]", "value": 4520, "unit": "nM"},
      {"measurement": "Ratio Ki", "setting": "[3]", "value": 10},
      {"measurement": "Ki", "setting": "Mu-type opioid receptor", "value": 305, "unit": "nM"},
      {"measurement": "Ki", "setting": "[4]", "value": 3090, "unit": "nM"}
    ]}
  ]
}
